Results from different studies.
Protocols differ between the studies behind these lines.
Target: Dual specificity tyrosine-phosphorylation-regulated kinase 1A (DYRK1A, Homo sapiens, UniProt Q13627)

CN([C@@H]1CCc2c(CC(=O)O)c3ccccc3n2C1)S(=O)(=O)c1ccc(F)cc1 gave a remaining binding of 69% (cell-free assay, competition with immobilised ligand; 1 µM).
With Cc1cnc(Nc2ccc(C(=O)N3CCC(N4CCCC4)CC3)cc2)nc1-c1cc2ccccc2s1 the remaining binding was 19% (binding, competition with immobilised ligand; 1 µM).
For C[C@@H](c1ccc(-n2cnc3c(N)ncnc32)cc1)N1CCc2nn(C)c(Cc3ccccc3)c2C1=O, the remaining binding was 80% (binding, competition with immobilised ligand; 0.1 µM).
c1cncc(-c2cccc(Nc3nccc(NC4CCCCC4)n3)c2)c1 gave a remaining binding of 26% (binding, competition with immobilised ligand; 10 µM).
For COc1ccc2c(c1)O[C@@H](c1ccc(OC)c(OC)c1)C[C@H]2NC(=O)C1(c2ccc3c(c2)OC(F)(F)O3)CC1, the remaining binding was 80% (cell-free assay, competition with immobilised ligand; 1 µM).
For O=C(c1ccc(Nc2ncc(Cl)c(-c3ccc(Cl)s3)n2)cc1)N1CCC(N2CCCC2)CC1, the remaining binding was 1.8% (binding, competition with immobilised ligand; 1 µM).
Cc1c(C(=O)O)cc(-c2ccc(C3CCNCC3)cc2)c2ccc(-c3ccc(C(F)(F)F)cc3)cc12 gave a remaining binding of 100% (cell-free assay, competition with immobilised ligand; 1 µM).
CN(CCCC(F)(F)F)c1nccc(-c2cnn3ncccc23)n1 has a remaining binding of 35% (binding; 1 µM).
CCN1CCN(Cc2ccc(C(=O)Nc3ccc(C)c(Oc4ccc5c(c4)CC(=O)N5)c3)cc2C(F)(F)F)CC1 gave a remaining binding of 96% (binding, competition with immobilised ligand; 1 µM).
With CNC(=O)[C@@H]1CC[C@@H](n2c(-c3ccc4cnccc4c3)nc3ccc(C(=O)NCc4cccc(C(N)=O)c4)cc32)C1 the remaining binding was 100% (binding, competition with immobilised ligand; 1 µM).
With CSc1cccnc1N1CCN(Cc2nc3ccccc3[nH]2)CC1 the remaining binding was 79% (cell-free assay, competition with immobilised ligand; 1 µM).
O=C(c1ccc(Nc2ncc(Cl)c(-c3cc4ccccc4s3)n2)cc1)N1CCC(N2CCCC2)CC1 gave a remaining binding of 11% (binding, competition with immobilised ligand; 1 µM).
With O=C(NCC1CCOCC1)c1n[nH]cc1NC(=O)c1c(F)cccc1F the remaining binding was 0.4% (binding, competition with immobilised ligand; 1 µM).
